Measurements published in ChEMBL document CHEMBL1125344, “(Pyridylcyanomethyl)piperazines as orally active PAF antagonists” (J Med Chem, 1992).

Key:
[1] = biological target: Platelet-activating factor receptor (Mus musculus) (UniProt Q62035); experiment: Oral dose required to inhibit PAF-induced mortality (PAF-Antagonistic activity)in mice by 50%.; assay type: functional; conditions: Mus sp.
Summary of the method: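 Male Swiss mice, 22-26 g, in groups of 10. Compound or saline given po (20 mL/kg) 60 min before C18-PAF 100 µg/kg plus propranolol 1 mg/kg by tail vein. ID50 from percent inhibition of mortality versus controls.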

[2] = biological target: Platelet-activating factor receptor (Rattus norvegicus) (UniProt P46002); experiment: Dose required to inhibit PAF-induced hypotension (PAF-Antagonistic activity) in normotensive rats by 50%.; assay type: functional
Chain of Platelet-activating factor receptor (Rattus norvegicus) (P46002 whole entry): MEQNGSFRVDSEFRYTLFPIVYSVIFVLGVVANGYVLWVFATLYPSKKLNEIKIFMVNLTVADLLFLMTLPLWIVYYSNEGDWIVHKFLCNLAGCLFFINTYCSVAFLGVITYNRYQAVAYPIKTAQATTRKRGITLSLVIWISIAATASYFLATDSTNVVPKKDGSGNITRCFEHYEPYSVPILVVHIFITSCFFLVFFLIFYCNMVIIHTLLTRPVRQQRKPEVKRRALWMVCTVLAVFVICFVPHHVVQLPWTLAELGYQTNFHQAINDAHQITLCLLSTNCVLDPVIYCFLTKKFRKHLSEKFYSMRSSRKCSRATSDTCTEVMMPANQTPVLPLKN
Summary of the method: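 Male Sprague-Dawley rats, 180-220 g, anesthetized with sodium pentobarbital ip. Carotid blood pressure recorded. Compound given iv in saline (1 mL/kg) via femoral vein 3 min before PAF 0.5 µg/kg iv; vehicle controls. ID50 by linear regression of one curve of at least four doses, each the mean % inhibition from two or more experiments.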

Chain of Platelet-activating factor receptor (Mus musculus) (Q62035 whole entry): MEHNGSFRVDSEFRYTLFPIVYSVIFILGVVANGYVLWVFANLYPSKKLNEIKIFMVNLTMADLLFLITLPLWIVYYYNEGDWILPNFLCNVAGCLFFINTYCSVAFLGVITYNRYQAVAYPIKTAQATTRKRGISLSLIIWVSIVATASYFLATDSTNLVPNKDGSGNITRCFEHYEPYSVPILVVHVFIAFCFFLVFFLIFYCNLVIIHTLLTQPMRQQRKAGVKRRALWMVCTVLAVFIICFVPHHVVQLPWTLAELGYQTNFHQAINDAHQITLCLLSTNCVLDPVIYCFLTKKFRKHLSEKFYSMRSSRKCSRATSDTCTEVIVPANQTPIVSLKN

| Compound | ID50 [1] | ID50 [2] |
| --- | --- | --- |
| CC(C#N)(c1cccnc1)N1CCN(C(=O)C(c2ccccc2)c2ccccc2)CC1 (stereo not drawn) | > 30 mg/kg | > 5 mg/kg |
| N#CC(c1cccnc1)N1CCN(C(=O)CC(c2ccccc2)c2ccccc2)CC1 (stereo not drawn) | 12 mg/kg | 0.013 mg/kg |
| N#CC(c1cccnc1)N1CCN(C(=O)C(c2ccccc2)c2ccccc2)CC1 (stereo not drawn) | 12 mg/kg | 0.11 mg/kg |
| N#CC(c1cccc(C(F)(F)F)c1)N1CCN(C(=O)CC(c2ccccc2)c2ccccc2)CC1 (stereo not drawn) | > 30 mg/kg | > 5 mg/kg |
| N#CC(c1cccnc1)N1CCN(C(=O)CCc2ccccc2)CC1 (stereo not drawn) | 44 mg/kg | 1.2 mg/kg |
| N#CC(CN1CCN(C(=O)C(c2ccccc2)c2ccccc2)CC1)c1cccnc1 (stereo not drawn) |  | > 5 mg/kg |
| O=C(CC(c1ccccc1)c1ccccc1)N1CCC(Nc2cccnc2)CC1 |  | 2.4 mg/kg |
| N#CC(c1cccnc1)N1CCN(C(=O)CCNC(c2ccccc2)c2ccccc2)CC1 (stereo not drawn) | 5.4 mg/kg | 0.025 mg/kg |
| COc1cc(C(=O)N2CCN(C(=O)c3cccnc3)CC2)cc(OC)c1OC | > 100 mg/kg | > 5 mg/kg |
| N#CC(c1cccnc1)N1CCN(C(=O)Cc2cccc3ccccc23)CC1 (stereo not drawn) | > 50 mg/kg | 1.3 mg/kg |
| N#Cc1cccc(C(C#N)N2CCN(C(=O)CC(c3ccccc3)c3ccccc3)CC2)c1 (stereo not drawn) | > 30 mg/kg | > 5 mg/kg |
| N#CC(c1cccnc1)N1CCN(C(=O)CNC(Cc2ccccc2)c2ccccc2)CC1 (stereo not drawn) | > 10 mg/kg | 0.38 mg/kg |
| CC(C)(C)C(=O)N1CCN(C(C#N)c2cccnc2)CC1 (stereo not drawn) |  | > 5 mg/kg |
| N#CC(c1cccnc1)N1CCN(C(=O)Cc2ccccc2)CC1 (stereo not drawn) | 50 mg/kg | 1.5 mg/kg |
| N#CC(c1cccnc1)N1CCN(C(=O)/C=C/c2ccccc2)CC1 (stereo not drawn) | 100 mg/kg | 0.24 mg/kg |
| N#CC(c1cccnc1)N1CCN(C(=O)CN(Cc2ccccc2)c2ccccc2)CC1 (stereo not drawn) | > 30 mg/kg | 0.42 mg/kg |
| N#CC(c1cccnc1)N1CCN(C(=O)CNc2cccc3ccccc23)CC1 (stereo not drawn) |  | 2.5 mg/kg |
| CCCCCCCCCCCCCCCC(=O)N1CCN(C(C#N)c2cccnc2)CC1 (stereo not drawn) |  | > 5 mg/kg |
| Cn1cc(C(C#N)N2CCN(C(=O)CC(c3ccccc3)c3ccccc3)CC2)c2ccccc21 (stereo not drawn) |  | > 5 mg/kg |
| N#CC(c1cccnc1)N1CCN(C(=O)CNCc2ccccc2)CC1 (stereo not drawn) | 50 mg/kg | 0.8 mg/kg |
| N#CC(c1ccncc1)N1CCN(C(=O)CC(c2ccccc2)c2ccccc2)CC1 (stereo not drawn) | 7.3 mg/kg | 0.041 mg/kg |
| N#CC(c1cccnc1)N1CCN(C(=O)Cc2c[nH]c3ccccc23)CC1 (stereo not drawn) | > 50 mg/kg | 3.3 mg/kg |
| NC(=O)C(c1cccnc1)N1CCN(C(=O)C(c2ccccc2)c2ccccc2)CC1 (stereo not drawn) |  | > 5 mg/kg |
| CCCCCCCC(=O)N1CCN(C(C#N)c2cccnc2)CC1 (stereo not drawn) | 100 mg/kg | 1.2 mg/kg |

| Compound | ID50 [1] | ID50 [2] |
| --- | --- | --- |
| N#CC(c1cccnc1)N1CCN(C(=O)CC(O)(c2ccccc2)c2ccccc2)CC1 (stereo not drawn) | 4.7 mg/kg | 0.061 mg/kg |
| N#CC(c1cccnc1)N1CCN(C(=O)/C(=C/c2ccccc2)c2ccccc2)CC1 (stereo not drawn) | > 20 mg/kg | 0.17 mg/kg |
| COc1cc(CCC(=O)N2CCN(C(=O)c3cc(OC)c(OC)c(OC)c3)CC2)cc(OC)c1OC |  | > 5 mg/kg |
| N#CC(c1cccnc1)N1CCN(CCNC(=O)C(c2ccccc2)c2ccccc2)CC1 (stereo not drawn) | 50 mg/kg | 0.29 mg/kg |
| COc1cc(C(=O)N2CCN(C(C#N)c3cccnc3)CC2)cc(OC)c1OC (stereo not drawn) | > 100 mg/kg | 4.4 mg/kg |
| COc1cc(CC(=O)N2CCN(C(C#N)c3cccnc3)CC2)cc(OC)c1OC (stereo not drawn) | > 50 mg/kg | 2.5 mg/kg |
| COc1cc(CCC(=O)N2CCN(C(C#N)c3cccnc3)CC2)cc(OC)c1OC (stereo not drawn) | 100 mg/kg | 2 mg/kg |
| N#CC(c1cccnc1)N1CCN(C(=O)NC(c2ccccc2)c2ccccc2)CC1 (stereo not drawn) | 30 mg/kg | 0.29 mg/kg |
| O=C(C(c1ccccc1)c1ccccc1)N1CC[N+]([O-])(Cc2cccnc2)CC1 |  | > 5 mg/kg |
| N#CC(c1cccnc1)N1CCN(CC(=O)NCCC(c2ccccc2)c2ccccc2)CC1 (stereo not drawn) | > 30 mg/kg | 3 mg/kg |
| CC(c1cccnc1)N1CCN(C(=O)C(c2ccccc2)c2ccccc2)CC1 (stereo not drawn) | 100 mg/kg | 3.6 mg/kg |
| N#CC(c1cccnc1)C1CCN(C(=O)CNC(c2ccccc2)c2ccccc2)CC1 (stereo not drawn) | 2.6 mg/kg | 0.03 mg/kg |
| N#CC(c1cccnc1)N1CCN(C(=O)CN(Cc2ccccc2)Cc2ccccc2)CC1 (stereo not drawn) | > 10 mg/kg | 1.7 mg/kg |
| CN(CC(=O)N1CCN(C(C#N)c2cccnc2)CC1)C(c1ccccc1)c1ccccc1 (stereo not drawn) | 4.6 mg/kg | 0.33 mg/kg |
| N#CC(c1cccnc1)N1CCN(C(=O)C(Cc2ccccc2)Cc2ccccc2)CC1 (stereo not drawn) | 100 mg/kg | 0.68 mg/kg |
| N#CC(c1cccnc1)N1CCN(C(=O)CNCCCc2ccccc2)CC1 (stereo not drawn) | 50 mg/kg | 1.3 mg/kg |
| CC(c1ccccc1)N(C)CC(=O)N1CCN(C(C#N)c2cccnc2)CC1 (stereo not drawn) | > 50 mg/kg | 0.77 mg/kg |
| N#CC(c1cccnc1)N1CCN(C(=O)C(CCc2ccccc2)c2ccccc2)CC1 (stereo not drawn) |  | 0.73 mg/kg |
| CC(NCC(=O)N1CCN(C(C#N)c2cccnc2)CC1)c1ccccc1 (stereo not drawn) | 18 mg/kg | 0.39 mg/kg |
| N#CC(c1cccnc1)N1CCN(C(=O)CNC(c2ccccc2)c2ccccc2)CC1 (stereo not drawn) | 5.9 mg/kg | 0.023 mg/kg |
| N#CC(c1cccnc1)N1CCN(C(=S)C(c2ccccc2)c2ccccc2)CC1 (stereo not drawn) | > 50 mg/kg | 0.45 mg/kg |
| N#CC(c1cccnc1)N1CCN(C(=O)c2ccccc2)CC1 (stereo not drawn) |  | > 5 mg/kg |
| O=C(C(c1ccccc1)c1ccccc1)N1CCN(Cc2cccnc2)CC1 |  | 2.7 mg/kg |
| N#CC1(Nc2cccnc2)CCN(C(=O)CC(c2ccccc2)c2ccccc2)CC1 | 12 mg/kg | 0.04 mg/kg |

| Compound | ID50 [1] | ID50 [2] |
| --- | --- | --- |
| N#CC(c1ccncc1)N1CCN(C(=O)CNC(=O)C(c2ccccc2)c2ccccc2)CC1 (stereo not drawn) | > 20 mg/kg | 0.47 mg/kg |
| COc1cc(C(=O)N2CCN(Cc3cccnc3)CC2)cc(OC)c1OC | > 100 mg/kg | > 5 mg/kg |
| N#CC(c1cccnc1)C1CCN(C(=O)C(c2ccccc2)c2ccccc2)CC1 (stereo not drawn) | 14 mg/kg | 0.023 mg/kg |
| Cn1ccc(C(C#N)N2CCN(C(=O)CC(c3ccccc3)c3ccccc3)CC2)c1 (stereo not drawn) |  | 4.2 mg/kg |
| CCCCC(=O)N1CCN(C(C#N)c2cccnc2)CC1 (stereo not drawn) | > 50 mg/kg | 4.3 mg/kg |
| O=C(CC(c1ccccc1)c1ccccc1)N1CCN(Cc2cccnc2)CC1 | 35 mg/kg | 0.48 mg/kg |
| N#CC(c1ccncc1)N1CCN(C(=O)CC(O)(c2ccccc2)c2ccccc2)CC1 (stereo not drawn) | 7.7 mg/kg | 0.061 mg/kg |
| N#CC(=C1CCN(C(=O)CC(c2ccccc2)c2ccccc2)CC1)c1cccnc1 | 30 mg/kg | 0.42 mg/kg |
| CC(C(=O)N1CCN(C(C#N)c2cccnc2)CC1)(c1ccccc1)c1ccccc1 (stereo not drawn) | > 30 mg/kg | 0.14 mg/kg |
| N#CC(c1cccnc1)N1CCN(C(=O)CNc2ccccc2)CC1 (stereo not drawn) | 28 mg/kg | 0.49 mg/kg |
| N#CC(c1ccncc1)N1CCN(C(=O)CCNC(c2ccccc2)c2ccccc2)CC1 (stereo not drawn) | 3.2 mg/kg | 0.037 mg/kg |
| COc1cc(C(=O)N2CCN(C(C#N)c3ccccn3)CC2)cc(OC)c1OC (stereo not drawn) |  | > 5 mg/kg |
| N#CC(c1cccnc1)N1CCN(C(=O)C=C(c2ccccc2)c2ccccc2)CC1 (stereo not drawn) | 50 mg/kg | 0.049 mg/kg |
| COc1cc(C(=O)N2CCN(C(=O)c3cc(OC)c(OC)c(OC)c3)CC2)cc(OC)c1OC | > 100 mg/kg | 4.7 mg/kg |
| N#CC(c1cccnc1)N1CCN(C(=O)CNCC(c2ccccc2)c2ccccc2)CC1 (stereo not drawn) | > 10 mg/kg | 0.36 mg/kg |
| COc1cc(C(=O)N2CCN(C(=S)c3cccnc3)CC2)cc(OC)c1OC | 100 mg/kg | > 5 mg/kg |
| CN(CC(=O)N1CCN(C(C#N)c2cccnc2)CC1)c1ccccc1 (stereo not drawn) |  | 2.2 mg/kg |
| N#CC(c1cccnc1)N1CCN(CCC(c2ccccc2)c2ccccc2)CC1 (stereo not drawn) | 15 mg/kg | 3.1 mg/kg |
| N#CC(c1cccc(Cl)c1)N1CCN(C(=O)CC(c2ccccc2)c2ccccc2)CC1 (stereo not drawn) | > 30 mg/kg | > 5 mg/kg |
| N#CC(c1cccnc1)N1CCC(OC(=O)CC(c2ccccc2)c2ccccc2)CC1 (stereo not drawn) |  | > 5 mg/kg |
| CN(CCCc1ccccc1)CC(=O)N1CCN(C(C#N)c2cccnc2)CC1 (stereo not drawn) |  | > 5 mg/kg |
| N#CC(c1cccnc1)N1CCN(CCNC(=O)CC(c2ccccc2)c2ccccc2)CC1 (stereo not drawn) |  | 2.2 mg/kg |
| O=C(c1cccnc1)N1CCN(C(=O)C(c2ccccc2)c2ccccc2)CC1 |  | > 5 mg/kg |
